In paper PMC9218293 (Molecular Therapy Oncolytics, 2022):
Where two headings read alike, the source gives them in different places.

Columns and labels:
[1] = test system: P-ERK1/2 (Thr202/Tyr204) in YUMM1.7R cells; assay: Immunoblotting for P-ERK1/2 after vemurafenib; type: cell-based, mouse; conditions: vemurafenib 5 μM; YUMM1.7R condition 1; immunoblot; Figure S1C
YUMM1.7P cells = assay: WST-8 cell viability assay; type: cell-based; conditions: Mus musculus, read-out: IC50 value of vemurafenib for YUMM1.7P cells
Method in brief: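 Parental mouse melanoma YUMM1.7 cells (BRAF V600E) were grown in DMEM/F12 with 10% fetal bovine serum and 1% penicillin/streptomycin at 37°C, humidified 5% CO₂.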

[2] = test system: TME of YUMM1.7R-derived tumors; assay: Flow cytometry of tumor-infiltrating immune cells; type: in vivo, C57BL/6 mice; conditions: VEM 20 mg/kg i.p. daily, n = 6
[3] = test system: TME of YUMM1.7P-derived tumors; assay: Flow cytometry of tumor-infiltrating immune cells; type: in vivo, C57BL/6 mice; conditions: VEM 20 mg/kg i.p. daily, n = 6
Method in brief: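 C57BL/6 mice (6–8 weeks) received 3 × 10⁵ YUMM1.7P cells s.c. Vehicle or vemurafenib was given at 20 mg/kg i.p. daily. Tumors were harvested and dissociated to single cells. Dead cells were excluded with fixable viability dye eFluor 506. Populations were gated as frequencies among live/dead⁻CD45⁺ cells: MDSCs CD45⁺CD11b⁺Gr1⁺, TAMs CD45⁺Gr1⁻CD11b⁺F4/80⁺, CD8⁺ T cells CD45⁺CD3⁺CD8⁺. n = 6 mice/group, means ± SEM.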

YUMM1.7P-derived tumors = assay: Syngeneic mouse melanoma model, tumor growth; type: in vivo, C57BL/6 mice; conditions: 20 mg/kg i.p. daily; n = 6 mice/group; Figure 1A
Method in brief: (§1)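 Tumors were established in C57BL/6 mice (6–8 weeks) by s.c. injection of 3 × 10⁵ YUMM1.7P or YUMM1.7R cells. Daily i.p. vehicle or vemurafenib was given at 20 mg/kg. Tumor size was monitored, n = 6 mice/group, as means ± SEM with two-way ANOVA and Tukey's post hoc test. Mice with tumors >1,500 mm³ were euthanized.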

YUMM1.7R cells = assay: WST-8 cell viability assay; type: cell-based; conditions: Mus musculus
Method in brief: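 Resistant YUMM1.7R cells were derived by exposing parental YUMM1.7 cells to vemurafenib for 8–10 weeks, with the concentration escalated from a low (condition 1) or medium (condition 2) start. They were then kept under continuous 5 μM vemurafenib in DMEM/F12 with 10% fetal bovine serum and 1% penicillin/streptomycin at 37°C, 5% CO₂.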

[4] = test system: P-ERK1/2 (Thr202/Tyr204) in YUMM1.7P cells; assay: Immunoblotting for P-ERK1/2 after vemurafenib; type: cell-based, mouse; conditions: vemurafenib 5 μM, immunoblot, Figure S1C
YUMM1.7R-derived tumors = assay: Syngeneic mouse melanoma model, tumor growth and survival; type: in vivo, C57BL/6 mice; conditions: 20 mg/kg i.p. daily; n = 6 mice/group; Figure 1A
Method in brief: as §1

With `CCCS(=O)(=O)Nc1ccc(F)c(C(=O)c2c[nH]c3ncc(-c4ccc(Cl)cc4)cc23)c1F` [vemurafenib] the ERK phosphorylation [1] was “this reduction was dramatically suppressed”, the IC50 (YUMM1.7P cells) was 3.12 µM and the “frequency of MDSCs” value ([2]; Figure 1B) was “reduction”. The “frequency of TAMs” value ([2]; Figure 1C) was “reduction”, the “frequency of CD8+ T cells” value ([2]; Figure 1D) was “failed to increase” and the “frequency of CD3+CD4+ T cells” value ([2]; Figure S3) was “No significant change”. For the same compound, the “frequency of CD8+ T cells” value ([3]; CD45+CD3+CD8+, Figure 1D) was “increased”, the “frequency of MDSCs” value ([3]; CD45+CD11b+Gr1+, Figure 1B) was “significant decrease” and the “frequency of TAMs” value ([3]; CD45+Gr1-CD11b+F4/80+, Figure 1C) was “significant decrease”. The “frequency of CD3+CD4+ T cells” value ([3]; Figure S3) was “No significant change”, the “inhibition of tumor growth” value (YUMM1.7P-derived tumors) was “highly sensitive” and the IC50 (YUMM1.7R cells; read-out: IC50, YUMM1.7R (condition 1)) was 10.4 µM. For the same compound, the IC50 (YUMM1.7R cells; read-out: IC50, YUMM1.7R (condition 2)) was 9.48 µM, the ERK phosphorylation [4] was “considerable reduction” and the tumor growth (YUMM1.7R-derived tumors) was “unaffected”.
